Results as given in ChEMBL document CHEMBL3745654, “N-Alkylated arylsulfonamides of (aryloxy)ethyl piperidines: 5-HT(7) receptor selectivity versus multireceptor profile” (Bioorg Med Chem, 2016).
Activity calls are given as the source filed them. No cut-off for these calls is given here.

How the values were obtained:
D(2) dopamine receptor = D(2) dopamine receptor (Homo sapiens, UniProt P14416); test: Antagonist activity at human dopamine D2L receptor expressed in HEK293 cells assessed as inhibition of dopamine-induced cAMP level at 1 uM; assay type: functional, cell-based
Outline: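 Cellular functional cAMP antagonist assay in HEK293 cells, run externally. Inhibition of control agonist response (dopamine 30 nM) measured with compound at 10^-6 M.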

[1] = target: T1, Muscarinic acetylcholine receptor M1 (Homo sapiens) (UniProt P11229); test: Displacement of [3H]-pirenzepine from human recombinant muscarinic M1 receptor expressed in CHO cells at 1 uM after 60 mins by Scintillation counting method; assay type: cell-based
T1 sequence (whole entry): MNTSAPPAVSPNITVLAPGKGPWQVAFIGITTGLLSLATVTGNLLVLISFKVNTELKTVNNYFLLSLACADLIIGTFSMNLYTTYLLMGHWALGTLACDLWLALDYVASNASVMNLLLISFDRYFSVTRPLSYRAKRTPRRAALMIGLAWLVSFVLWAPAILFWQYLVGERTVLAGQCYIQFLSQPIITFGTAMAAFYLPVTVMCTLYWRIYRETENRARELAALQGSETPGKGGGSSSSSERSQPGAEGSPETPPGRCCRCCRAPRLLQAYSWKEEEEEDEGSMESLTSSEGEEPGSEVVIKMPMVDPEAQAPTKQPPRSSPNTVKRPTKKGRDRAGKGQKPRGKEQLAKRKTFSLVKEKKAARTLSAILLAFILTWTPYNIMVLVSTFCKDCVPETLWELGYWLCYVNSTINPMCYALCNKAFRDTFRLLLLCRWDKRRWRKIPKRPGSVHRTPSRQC

[2] = target: T2, 5-hydroxytryptamine receptor 2C (Homo sapiens) (UniProt P28335); test: Displacement of [3H]-mesulergine from human recombinant serotonin 5-HT2C receptor expressed in HEK293 cells at 1 uM incubated for 120 mins by scintillation counting method; assay type: cell-based
T2 sequence (whole entry): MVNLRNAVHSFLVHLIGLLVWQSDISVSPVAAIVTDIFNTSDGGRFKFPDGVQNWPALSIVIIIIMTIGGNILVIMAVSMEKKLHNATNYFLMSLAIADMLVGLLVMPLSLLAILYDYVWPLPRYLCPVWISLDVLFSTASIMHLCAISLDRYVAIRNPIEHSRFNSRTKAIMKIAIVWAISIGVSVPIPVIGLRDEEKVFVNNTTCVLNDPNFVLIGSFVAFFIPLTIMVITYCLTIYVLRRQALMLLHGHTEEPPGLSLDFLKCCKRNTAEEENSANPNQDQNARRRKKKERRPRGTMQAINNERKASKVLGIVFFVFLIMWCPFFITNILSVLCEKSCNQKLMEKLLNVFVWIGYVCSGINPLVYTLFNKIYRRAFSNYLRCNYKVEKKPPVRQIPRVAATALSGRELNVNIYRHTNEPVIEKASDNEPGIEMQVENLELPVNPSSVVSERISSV

[3] = target: 5-hydroxytryptamine receptor 7 (Homo sapiens, UniProt P34969); test: Displacement of [3H]-5-CT from human 5-HT7B receptor expressed in HEK293 cells incubated for 1 hr; assay type: cell-based
Outline: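 Membranes from HEK293 cells stably expressing human 5-HT7b receptor, with [3H]-5-CT (39.2 Ci/mmol). Buffer: 50 mM Tris-HCl, 4 mM MgCl2, pargyline, 0.1% ascorbate. Incubation 1 h at 37 °C, then rapid filtration and counting of filter radioactivity. Non-specific binding defined with 5-HT. Triplicates at 7–8 concentrations (10^-11 to 10^-4 M). Ki by Cheng–Prusoff.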

[4] = Intrinsic clearance in mouse liver microsomes at 20 uM at pH 7.4 incubated for 15 mins by UPLC/MS analysis in presence of NADPH; assay type: ADME; conditions: read-out: CLH
Rattus norvegicus [5] = test: Effect on exploratory activity in PCP-treated Sprague-Dawley rat at 1 mg/kg, ip dosed 1 hr and 15 mins before familiarization phase by novel object recognition test; assay type: functional, organism-based
Outline: (§1)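 Male Sprague–Dawley rats (~250 g), 7–12 per group, PCP-induced deficit model. Compounds ip 1 h and 15 min before T1. Day 1: 5-min arena habituation. Day 2: two 3-min trials 1 h apart, with two identical objects, then one replaced by a novel object. Exploration and distance video-tracked; discrimination index computed; ANOVA with Newman–Keuls.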

[6] = Drug metabolism in mouse liver microsomes assessed as retention time of N-dealkylated metabolite at 20 uM at pH 7.4 incubated for 15 mins by UPLC/MS analysis in presence of NADPH; assay type: ADME; conditions: pH 7.4, 0.25 h
Outline: (§2)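 Compound (20 µM) incubated with mouse liver microsomes (0.2 mg/ml) in 100 mM potassium phosphate, pH 7.4, 37 °C. Reaction started with NADPH-regenerating system; blank without NADPH run in parallel. Sampling at 5, 15, 30 and 60 min (some to 120 min), in duplicate. Levallorphan internal standard; UPLC/MS quantitation. t1/2 from ln % remaining vs time.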

[7] = Metabolic stability in mouse liver microsomes assessed as retention time of compound at 20 uM at pH 7.4 incubated for 15 mins by UPLC/MS analysis in presence of NADPH; assay type: ADME; conditions: pH 7.4, 0.25 h; outline: as §2
[8] = target: T3, 5-hydroxytryptamine receptor 1A (Homo sapiens, UniProt P08908); test: Displacement of [3H]-8-OH-DPAT from human 5-HT1A receptor expressed in HEK293 cells incubated for 1 hr; assay type: cell-based
T3 sequence (P08908 whole entry): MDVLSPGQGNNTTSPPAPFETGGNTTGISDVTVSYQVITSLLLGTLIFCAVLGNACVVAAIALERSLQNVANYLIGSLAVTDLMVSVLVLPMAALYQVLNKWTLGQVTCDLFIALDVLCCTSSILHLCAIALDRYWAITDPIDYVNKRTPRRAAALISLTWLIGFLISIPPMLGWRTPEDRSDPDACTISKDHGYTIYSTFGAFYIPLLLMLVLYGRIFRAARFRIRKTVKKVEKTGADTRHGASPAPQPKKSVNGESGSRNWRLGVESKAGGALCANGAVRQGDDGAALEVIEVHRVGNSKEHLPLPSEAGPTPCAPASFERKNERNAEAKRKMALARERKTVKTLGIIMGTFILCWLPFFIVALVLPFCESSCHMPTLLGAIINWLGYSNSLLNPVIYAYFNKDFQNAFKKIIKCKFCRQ
Outline: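 Membranes from HEK293 cells stably expressing human 5-HT1A receptor, with [3H]-8-OH-DPAT (187 Ci/mmol). Buffer: 50 mM Tris-HCl, 0.1 mM EDTA, 4 mM MgCl2, pargyline, 0.1% ascorbate. Incubation 1 h at room temperature, then filtration. Non-specific binding defined with 5-HT. Triplicates at 7–8 concentrations. Ki by Cheng–Prusoff.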

Rattus norvegicus [9] = test: Pro-cognitive effect in ip dosed Sprague-Dawley rat assessed as amelioration of PCP-induced memory deficit dosed 1 hr and 15 mins before familiarization phase by novel object recognition test; assay type: functional; conditions: for minimal effective dose: read-out: MED; outline: as §1
[10] = Drug metabolism in mouse liver microsomes assessed as retention time of hydroxylated metabolite at 20 uM at pH 7.4 incubated for 15 mins by UPLC/MS analysis in presence of NADPH; assay type: ADME; conditions: pH 7.4, 0.25 h; outline: as §2

5-hydroxytryptamine receptor 7, sequence (P34969 whole entry): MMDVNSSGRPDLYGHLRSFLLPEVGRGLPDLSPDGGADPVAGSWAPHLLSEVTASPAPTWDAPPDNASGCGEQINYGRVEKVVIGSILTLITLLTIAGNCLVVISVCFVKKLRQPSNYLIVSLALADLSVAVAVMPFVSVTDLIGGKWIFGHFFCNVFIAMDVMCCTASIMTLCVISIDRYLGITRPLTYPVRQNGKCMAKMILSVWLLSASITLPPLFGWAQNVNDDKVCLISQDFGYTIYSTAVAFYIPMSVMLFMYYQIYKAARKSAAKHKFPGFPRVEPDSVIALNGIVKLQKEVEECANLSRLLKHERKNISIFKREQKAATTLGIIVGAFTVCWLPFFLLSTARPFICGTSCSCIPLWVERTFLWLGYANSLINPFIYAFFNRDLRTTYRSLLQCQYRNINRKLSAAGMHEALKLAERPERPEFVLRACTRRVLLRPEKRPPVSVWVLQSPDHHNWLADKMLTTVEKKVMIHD
D(2) dopamine receptor, sequence (P14416 whole entry): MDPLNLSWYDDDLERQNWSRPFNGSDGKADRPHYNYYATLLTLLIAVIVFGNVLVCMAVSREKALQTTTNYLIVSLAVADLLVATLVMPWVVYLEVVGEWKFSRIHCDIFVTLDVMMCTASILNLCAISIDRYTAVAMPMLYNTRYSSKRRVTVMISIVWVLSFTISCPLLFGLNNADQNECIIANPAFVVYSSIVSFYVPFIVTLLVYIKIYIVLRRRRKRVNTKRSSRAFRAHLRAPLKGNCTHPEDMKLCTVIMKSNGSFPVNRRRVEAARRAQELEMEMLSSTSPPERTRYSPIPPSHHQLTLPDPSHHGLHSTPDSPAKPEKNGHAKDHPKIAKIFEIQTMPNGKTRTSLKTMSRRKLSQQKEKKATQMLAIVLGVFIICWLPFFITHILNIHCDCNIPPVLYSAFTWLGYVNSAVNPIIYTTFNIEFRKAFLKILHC

SMILES	inhibition (D(2) dopamine receptor)	inhibition [1]	inhibition [2]	Ki [3]	microsomal CLint at 20 µM [4]	Activity (Rattus norvegicus [5])	Retention_time [6]	Retention_time [7]	Ki [8]	Activity (Rattus norvegicus [9])	minimal effective dose (Rattus norvegicus [9])	Retention_time [10]
Cn1cc(S(=O)(=O)N(CC2CC2)C2CCN(CCOc3ccccc3-c3ccccc3)CC2)cn1	94%	< 17%	< 17%	10 nM	55.9 µL/min/mg	inactive	4.59 min	5.46 min	159 nM	Dose-dependent effect	1 mg/kg	–
CN(C1CCN(CCOc2ccccc2C(C)(C)C)CC1)S(=O)(=O)c1cnn(C)c1	–	< 17%	< 17%	58 nM	190 µL/min/mg	–	–	5.22 min	9630 nM	–	–	4.09 min
Cn1cc(S(=O)(=O)N(CC2CC2)C2CCN(CCOc3ccccc3C(C)(C)C)CC2)cn1	–	< 17%	< 17%	49 nM	77.9 µL/min/mg	inactive	–	5.74 min	17800 nM	Dose-dependent effect	1 mg/kg	4.72 min
CN(C1CCN(CCOc2ccccc2-c2ccccc2)CC1)S(=O)(=O)c1cnn(C)c1	93%	< 17%	< 17%	7 nM	167 µL/min/mg	–	4.64 min	4.88 min	80 nM	–	–	–
